Measurements collected from several papers.
Lines come from different studies, so protocols differ.
Sterol carrier protein 2: Sterol carrier protein 2 (Aedes aegypti, UniProt Q86PR3)
Adora2a: Adenosine receptor A2a (Adora2a, Rattus norvegicus, UniProt P30543)

| SMILES | target | read-out | action | technique | setting | endpoint | result |
| --- | --- | --- | --- | --- | --- | --- | --- |
| O=C(/C=C/c1ccc(O)cc1)/C=C/c1ccc(O)cc1 | Sterol carrier protein 2 | ligand displacement |  | fluorescence |  | EC50 | 2.38 µM |
| Cc1cc(Nc2cc3ncccc3c(N[C@@H]3C[C@H]4CC[C@@H](C3)N4CCC#N)n2)n[nH]1 | Mitogen-activated protein kinase kinase kinase 9 (MAP3K9, Homo sapiens, UniProt P80192) | binding |  | competition with immobilised ligand |  | Kd | 0.054 µM |
| N[C@@H](CCC(=O)O)C(=O)O | Metabotropic glutamate receptor 4 (Grm4, Rattus norvegicus, UniProt P31423) | ion flux | agonist |  |  | EC50 | 7.9 µM |
| CN1CCN(c2ccc(Nc3ncc4cc(C#N)c(=O)n(C5CCCC5)c4n3)cc2)CC1 | Calcium/calmodulin-dependent protein kinase type II subunit delta (CAMK2D, Homo sapiens, UniProt Q13557) | enzyme activity | inhibitor |  |  | IC50 | 1.6 µM |
| CCCCCCCCCCCCCCCC(=O)OC[C@H](COP(=O)(O)OC1[C@H](O)[C@H](O)C(OP(=O)(O)O)[C@H](O)[C@H]1O)OC(=O)CCCCCCCCCCCCCCC (some centres unmarked) | SHC-transforming protein 1 (Homo sapiens, UniProt P29353) | binding |  | fluorescence |  | Kd | 4.1 µM |
| C=CN1CCCn2c1nc1c2c(=O)n(C)c(=O)n1C | Adora2a | ligand displacement |  | radioligand | cell membranes | Ki | > 25 µM |
| CCCS(=O)(=O)Nc1ccc(F)c(C(=O)c2c[nH]c3ncc(-c4ccc(Cl)cc4)cc23)c1F | Mitogen-activated protein kinase kinase kinase 20, non-phosphorylated (MAP3K20, Homo sapiens, UniProt Q9NYL2) | binding |  | ITC |  | Kd | 0.029 µM |
| O=C1/C(=C/c2ccco2)CCC/C1=C\c1ccco1 | Sterol carrier protein 2 | ligand displacement |  | fluorescence |  | EC50 | 62.9 µM |
| CCCCCC(C)N1CCCn2c1nc1c2c(=O)n(C)c(=O)n1C (centres unmarked) | Adora2a | ligand displacement |  | radioligand | cell membranes | Ki | 2.38 µM |
| CCCN1CCN(c2ccc(-c3cncc(Cl)c3N3CCC4(CCNC4=O)CC3)cc2)CC1 | E3 ubiquitin-protein ligase NEDD4 (Homo sapiens, UniProt P46934) | cell-free assay |  |  | lysate | Kd | 18.4 µM |
| Cc1cnc(-c2ccc(-c3ccc(NC(=O)Nc4c(F)cc(F)cc4F)cc3F)c3c2C(=O)NC3)[nH]1 | BDNF/NT-3 growth factors receptor (NTRK2, Homo sapiens, UniProt Q16620) | binding |  | competition with immobilised ligand |  | Kd | 0.0045 µM |
